{"source": "ChEMBL document CHEMBL4033794", "about": "“Discovery of Trifluoromethyl Glycol Carbamates as Potent and Selective Covalent Monoacylglycerol Lipase (MAGL) Inhibitors for Treatment of Neuroinflammation” (J Med Chem, 2018)", "key": {"[1]": {"experiment": "Ratio of AUClast in C57BL6J mouse brain to plasma at 1 mg/kg, sc measured up to 24 hrs post dose by HPLC-MS/MS analysis", "details": "brain and plasma"}, "[2]": {"biological_target": "T1, Fatty-acid amide hydrolase 1 (Homo sapiens, UniProt O00519)", "T1 sequence (O00519 whole entry)": "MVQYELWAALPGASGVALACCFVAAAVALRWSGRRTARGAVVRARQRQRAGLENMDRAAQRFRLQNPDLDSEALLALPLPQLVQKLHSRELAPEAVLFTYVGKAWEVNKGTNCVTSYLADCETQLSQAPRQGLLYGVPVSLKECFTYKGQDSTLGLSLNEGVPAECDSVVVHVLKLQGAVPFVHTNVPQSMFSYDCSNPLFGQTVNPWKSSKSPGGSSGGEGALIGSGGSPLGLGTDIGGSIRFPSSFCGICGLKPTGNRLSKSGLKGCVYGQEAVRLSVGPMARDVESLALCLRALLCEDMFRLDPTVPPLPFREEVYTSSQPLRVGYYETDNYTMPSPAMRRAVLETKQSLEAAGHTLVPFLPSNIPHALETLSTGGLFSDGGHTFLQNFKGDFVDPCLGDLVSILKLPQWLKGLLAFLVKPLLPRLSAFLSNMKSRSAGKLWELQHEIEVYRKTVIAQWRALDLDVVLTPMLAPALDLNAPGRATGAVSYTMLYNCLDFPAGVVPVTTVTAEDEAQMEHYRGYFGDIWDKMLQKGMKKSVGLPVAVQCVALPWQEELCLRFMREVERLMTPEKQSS", "experiment": "Inhibition of recombinant human FAAH using fluorogenic arachidonoyl-AMC as substrate preincubated for 30 mins followed by substrate addition measured after 60 mins by fluorescence based assay", "method_in_brief": "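Human recombinant FAAH (0.0125 U final) in 50 mM Tris pH 9.0, 1 mM EDTA, preincubated 30 min at room temperature with compound (30 μM to 0.3 nM final); arachidonoyl-AMC 5 μM added, 60 min reaction, read Ex/Em 355/460. Inhibition vs no-compound and full-inhibition controls; four-parameter fit; geometric mean of ≥3 experiments.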"}, "[3]": {"experiment": "Lipophilicity, log D of the compound by HPLC analysis", "format": "physicochemical", "method_in_brief": "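LogD determined by an HPLC-based (eLogD) method.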"}, "[4]": {"experiment": "Kinetic solubility of the compound at pH 7.4", "format": "physicochemical", "details": "buffer, read-out: Kinetic_solubility"}, "[5]": {"biological_target": "T2, CES1 (liver carboxylesterase 1) (Homo sapiens, UniProt P23141)", "T2 sequence (P23141 whole entry)": "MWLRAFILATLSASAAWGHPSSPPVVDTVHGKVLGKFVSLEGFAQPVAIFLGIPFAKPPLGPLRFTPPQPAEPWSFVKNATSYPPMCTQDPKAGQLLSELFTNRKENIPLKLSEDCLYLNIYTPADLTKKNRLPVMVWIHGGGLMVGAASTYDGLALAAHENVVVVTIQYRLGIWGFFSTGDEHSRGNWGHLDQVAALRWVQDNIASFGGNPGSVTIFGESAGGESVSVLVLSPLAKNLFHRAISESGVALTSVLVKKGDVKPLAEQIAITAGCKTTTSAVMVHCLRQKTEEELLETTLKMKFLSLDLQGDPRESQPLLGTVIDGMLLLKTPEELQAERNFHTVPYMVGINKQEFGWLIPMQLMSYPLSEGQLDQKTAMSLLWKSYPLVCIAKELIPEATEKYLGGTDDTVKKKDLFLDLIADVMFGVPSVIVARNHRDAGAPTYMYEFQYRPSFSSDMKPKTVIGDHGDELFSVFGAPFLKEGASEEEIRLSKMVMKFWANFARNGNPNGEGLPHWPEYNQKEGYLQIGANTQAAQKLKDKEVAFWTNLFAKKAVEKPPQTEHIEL", "experiment": "Inhibition of human CES1 at 10 uM", "method_in_brief": "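Panel of 42 human serine hydrolases, each exposed to inhibitor at 10 µM; activity expressed as percent inhibition.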"}, "[6]": {"experiment": "Unbound fraction in C57BL6J mouse plasma at 1 mg/kg, sc measured up to 24 hrs post dose by HPLC-MS/MS analysis", "format": "ADME, organism-based"}, "[7]": {"biological_target": "T3, CYP1A2 (Homo sapiens, UniProt P05177)", "T3 sequence (P05177 whole entry)": "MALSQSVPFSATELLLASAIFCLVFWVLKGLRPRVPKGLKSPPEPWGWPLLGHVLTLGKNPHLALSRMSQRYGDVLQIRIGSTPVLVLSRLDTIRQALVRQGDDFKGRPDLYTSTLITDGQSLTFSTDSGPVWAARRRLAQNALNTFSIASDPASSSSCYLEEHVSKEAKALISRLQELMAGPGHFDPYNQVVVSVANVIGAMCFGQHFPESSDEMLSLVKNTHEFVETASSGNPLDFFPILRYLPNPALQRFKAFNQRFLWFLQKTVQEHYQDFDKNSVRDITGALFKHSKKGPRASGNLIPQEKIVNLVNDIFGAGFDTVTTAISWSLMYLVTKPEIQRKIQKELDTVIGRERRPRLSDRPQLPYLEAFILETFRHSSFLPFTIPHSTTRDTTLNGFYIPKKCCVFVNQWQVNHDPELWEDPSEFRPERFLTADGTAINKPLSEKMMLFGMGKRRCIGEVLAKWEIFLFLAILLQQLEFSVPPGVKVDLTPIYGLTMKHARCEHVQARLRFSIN", "experiment": "Inhibition of CYP1A2 (unknown origin) at 3 uM", "format": "ADME", "method_in_brief": "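Competitive inhibition screen of CYP3A4, 2D6, 2C9, 2C8 and 1A2 using isoform-relevant probe substrates, compound at 3 μM.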"}, "[8]": {"experiment": "Cmax in C57BL6J mouse brain at 1 mg/kg, sc up to 24 hrs post dose", "format": "ADME, organism-based", "set-up": "dose 1 mg/kg, route subcutaneous"}, "[9]": {"system": "Mus musculus", "experiment": "Anti-inflammatory activity in C57BL6J mouse assessed as reduction in LPS-induced PGE2 levels in brain at 1 mg/kg, sc administered 30 mins after LPS challenge measured at 4 hrs post LPS challenge by LC-MS/MS analysis", "format": "functional, organism-based", "method_in_brief": "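Mice given LPS 20 mg/kg IP or saline, then 1 mg/kg SC compound or vehicle 30 min later; brains collected 4 h post-LPS, homogenized in pH 2.0 PMSF/NH4OAc buffer, spiked with d4-PGE2 internal standard, acetonitrile-extracted, and PGE2 quantified by LC-MS/MS.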"}, "[10]": {"biological_target": "Cannabinoid receptor 1 (Homo sapiens, UniProt P21554)", "sequence (P21554 whole entry)": "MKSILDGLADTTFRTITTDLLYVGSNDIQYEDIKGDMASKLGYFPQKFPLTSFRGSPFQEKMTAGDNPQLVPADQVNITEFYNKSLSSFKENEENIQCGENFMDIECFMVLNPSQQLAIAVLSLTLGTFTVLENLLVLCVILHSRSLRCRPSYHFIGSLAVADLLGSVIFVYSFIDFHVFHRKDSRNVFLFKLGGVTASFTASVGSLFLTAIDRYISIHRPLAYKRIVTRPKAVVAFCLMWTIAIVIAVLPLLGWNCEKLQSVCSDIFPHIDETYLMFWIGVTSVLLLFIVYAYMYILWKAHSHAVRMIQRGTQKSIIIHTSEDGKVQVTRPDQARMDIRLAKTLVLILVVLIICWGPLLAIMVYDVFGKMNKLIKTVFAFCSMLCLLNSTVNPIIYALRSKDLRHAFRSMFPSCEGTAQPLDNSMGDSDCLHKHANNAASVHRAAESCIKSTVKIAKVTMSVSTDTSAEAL", "experiment": "Displacement of [3H]CP55940 from human CB1 receptor expressed in CHOK1 cell membranes at 10 uM after 120 mins by scintillation counting method"}, "[11]": {"system": "Mus musculus", "experiment": "Time at which unbound brain concentration stays above in vitro MAGL IC50 in C57BL6J mouse at 1 mg/kg, sc up to 24 hrs post dose", "method_in_brief": "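Male C57BL6J mice dosed 1 mg/kg SC in DMSO:Cremophor:saline 5:5:90, 10 mL/kg; plasma and brain taken at 0.5, 1, 2, 4, 8, 12, 24 h. Drug measured in plasma and cerebellum; 2-AG and arachidonic acid in brain hemisphere, compared with vehicle-treated mice.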"}, "[12]": {"organism": "Mus musculus", "details": "C57BL6J, 1 mg/kg"}, "[13]": {"organism": "Mus musculus", "details": "C57BL6J, 1 mg/kg", "remark": "listed apart in the source"}, "[14]": {"organism": "Mus musculus", "details": "C57BL6J, 1 mg/kg", "remark": "listed apart in the source"}}, "note": "Activity calls are given as the source filed them. No cut-off for these calls is given here.", "data": [{"smiles": "O=C(O[C@H](CO)C(F)(F)F)N1C[C@@H]2[C@H](C1)[C@H]2c1ccn(-c2ccc(F)cc2)n1", "values": [{"measurement": "Kp at 24 h", "setting": "[1]", "result": 2.4}, {"measurement": "IC50", "setting": "[2]", "result": 3.1, "unit": "µM"}, {"measurement": "logD", "setting": "[3]", "result": 3.8}, {"measurement": "solubility kinetic", "setting": "[4]", "result": 115, "unit": "µM"}, {"measurement": "inhibition at 10 µM", "setting": "[5]", "result": 80, "unit": "%"}, {"measurement": "fraction unbound at 24 h", "setting": "[6]", "result": 0.0135}, {"measurement": "inhibition at 3 µM", "setting": "[7]", "result": "< 10", "unit": "%"}, {"measurement": "Cmax", "setting": "[8]", "result": "> 1000", "unit": "nM"}, {"measurement": "Activity", "setting": "[9]", "result": "Active"}, {"measurement": "inhibition", "setting": "[10]", "result": "inactive"}, {"measurement": "Time", "setting": "[11]", "result": 2, "unit": "h"}, {"measurement": "inhibition", "setting": "[12]", "result": "Active"}, {"measurement": "inhibition", "setting": "[13]", "result": "Active"}, {"measurement": "inhibition", "setting": "[14]", "result": "Active"}]}]}
